Read-outs that look alike come from different tables or passages of the source.
What was measured:
[1] = tested on: T. gondii RH-dTom tachyzoites in pretreated HFF cells; test: Host cell pre-treatment assay; type: cell-based, Toxoplasma gondii; settings: HFF cells exposed to 10 μM for 24 h, washed, then infected with RH-dTom
Procedure, shortened: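 HFF seeded at 20,000 cells/well in D10 and grown to confluence. Treated with 10 μM test compound for 24 h, then washed three times with D10 media. Infected with 2,000 RH-dTom (red fluorescent dTomato) tachyzoites. Parasite growth read by fluorescence at day 5 (methods) or day 4 (figure legend) post-infection. Run in triplicate.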

[2] = tested on: Salmonella typhimurium (TA100 strain); test: Bacterial reverse mutation; type: cell-based; settings: for Ames Assay (TA100): 3x the averaged T. gondii IC50, 48 replicates, point mutagenicity
[3] = Kinetic aqueous solubility by nephelometry; type: physicochemical; settings: pH 6.5 phosphate buffer; 30 min at room temperature; 1% DMSO
[4] = tested on: kidney (HEK293); settings: read-out: HEK293 IC50; cytotoxicity; ref Guigemende 2010; cited from earlier work
[5] = tested on: Human foreskin fibroblast (HFF); settings: read-out: HFF IC50; cytotoxicity; ref Guigemende 2010; cited from earlier work
[6] = target: human albumin column (Homo sapiens, UniProt P02768); test: Chromatography-based protein binding; type: in vitro ADME; settings: plasma protein binding estimated using a chromatographic method
human albumin column, sequence (P02768 25-609): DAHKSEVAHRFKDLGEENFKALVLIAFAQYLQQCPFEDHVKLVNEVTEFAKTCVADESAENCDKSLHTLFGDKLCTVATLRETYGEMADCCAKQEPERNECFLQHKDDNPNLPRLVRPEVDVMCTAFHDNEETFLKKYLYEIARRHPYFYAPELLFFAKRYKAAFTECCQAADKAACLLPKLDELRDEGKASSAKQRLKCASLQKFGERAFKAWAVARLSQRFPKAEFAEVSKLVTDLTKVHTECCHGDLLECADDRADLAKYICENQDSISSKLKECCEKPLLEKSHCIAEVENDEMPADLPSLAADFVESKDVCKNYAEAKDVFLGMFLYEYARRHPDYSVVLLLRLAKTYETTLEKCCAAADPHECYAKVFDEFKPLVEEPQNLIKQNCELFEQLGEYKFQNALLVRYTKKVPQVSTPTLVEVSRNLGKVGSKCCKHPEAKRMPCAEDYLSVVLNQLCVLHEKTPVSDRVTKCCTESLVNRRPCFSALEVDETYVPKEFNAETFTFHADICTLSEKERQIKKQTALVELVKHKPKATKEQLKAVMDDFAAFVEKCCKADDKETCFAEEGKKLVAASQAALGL

[7] = Partition coefficient by gradient HPLC; type: physicochemical
[8] = tested on: murine-derived macrophage (NR-9456); test: Cell toxicity assay; type: cell-based; settings: read-out: NR-9456 IC50, 24 h
Procedure, shortened: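 Bone marrow-derived murine macrophages kept in D10 (DMEM, 10% heat-inactivated bovine serum, 2 mM L-glutamine, penicillin/streptomycin, 20% Medium 199, gentamicin) at 37°C, 5% CO2. Grown to confluence in 96-well plates, then exposed to test compound at 0 to 100 μM for 24 h. Alamar blue added for 4 h, and fluorescence read for IC50.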

[9] = Metabolic stability in mouse liver microsomes; type: in vitro ADME; settings: for CLint, in vitro / T1/2: 1 μM, 0.4 mg/mL protein
[10] = tested on: hepatocytes (HC04); settings: read-out: HC04 IC50; cytotoxicity; ref Guigemende 2010; cited from earlier work
[11] = Metabolic stability in human liver microsomes; type: in vitro ADME; settings: for CLint, in vitro / T1/2: 1 μM, 0.4 mg/mL protein
[12] = tested on: B lymphocyte (RAJI); settings: read-out: RAJI IC50; cytotoxicity; ref Guigemende 2010; cited from earlier work
[13] = tested on: five mammalian cell lines (HFF, HEK293, HC04, RAJI, NR-9456); test: Cytotoxicity across five mammalian cell lines / in vitro therapeutic index; type: cell-based; settings: at the concentrations tested
[14] = tested on: T. gondii; test: T. gondii inhibition in vitro; type: cell-based, Toxoplasma gondii
Procedure, shortened: (§1)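 Confluent HFF (20,000 cells/well, D10, 37°C, 5% CO2) infected with 2,000 dTomato-expressing tachyzoites (type I RH or type II PRU). Invasion allowed for 12 h, then media replaced. Test compound added at 0 to 100 μM in duplicate. Parasite fluorescence read at day 5 post-infection for IC50.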

[15] = tested on: T. gondii RH-dTom tachyzoites; test: In vivo T. gondii survival study; set-up: species or system Swiss Webster CFW mice; settings: lethal dose of T. gondii strain RH tachyzoites
[16] = tested on: T. gondii PRU-dTom; test: T. gondii PRU-dTom; type: cell-based; settings: Toxoplasma gondii, 120 h, read-out: T. gondii PRU-dTom IC50
Procedure, shortened: as §1

[17] = cytotoxicity, 0 to 100 μM, Alamar blue

CC(C)(C)c1cc(/N=N/C(=O)c2ccncc2)cc(C(C)(C)C)c1O [KG8]
Decrease of T. gondii growth after host cell pre-treatment [1]: no effect | Ames Assay (TA100) [2]: Negative | Sol6.5 kinetic solubility [3]: 3.1 to 6.3 µg/mL | IC50 [4]: 0.97 µM | IC50 [5]: > 28 µM | cPPB (% bound) [6]: >99.5 % bound | gLogD (pH 7.4) [7]: 3.9 | IC50 [8, 17]: > 100 µM | CLint, in vitro [9]: 180 μL/min/mg protein | T1/2 [9]: 10 min | IC50 [10]: > 28 µM | Predicted EH (hepatic extraction ratio) [11]: 0.6 | CLint, in vitro [11]: 37 μL/min/mg protein | T1/2 [11]: 47 min | IC50 [12]: 0.68 µM | Cell lines whose growth was inhibited [13]: 2/5

CCc1nc(N)nc(N)c1-c1ccc(Cl)cc1 [Pyrimethamine, reference compound]
IC50 ([14]; Toxoplasma gondii, read-out: T. gondii IC50 in vitro): 0.25 to 1.5 µM | IC50 [4]: > 100 µM | IC50 [5]: > 100 µM | IC50 ([8]; Mus musculus, Macrophage): > 100 µM | IC50 [10]: > 100 µM | IC50 [12]: > 100 µM | Mice spared (survival) ([15]; 21 mg/kg): 100% | IC50 [16]: 0.79 µM

CCOc1ccc(/C=C/c2nc(=O)c3ccccc3o2)cc1 [KG3]
Decrease of T. gondii growth after host cell pre-treatment [1]: 21% | Ames Assay (TA100) [2]: Negative | Sol6.5 kinetic solubility [3]: 1.2 to 2.2 µg/mL | IC50 [4]: > 40 µM | IC50 [5]: > 40 µM | cPPB (% bound) [6]: 99 % bound | gLogD (pH 7.4) [7]: 2.8 | IC50 [8, 17]: > 100 µM | CLint, in vitro [9]: >886 μL/min/mg protein | T1/2 [9]: <2 min | IC50 [10]: > 40 µM | Predicted EH (hepatic extraction ratio) [11]: 0.88 | CLint, in vitro [11]: 129 μL/min/mg protein | T1/2 [11]: 9 min | IC50 [12]: > 40 µM | Cell lines whose growth was inhibited [13]: did not inhibit the growth of any of the five cell lines | Mice spared (survival) ([15]; 20 mg/kg IP twice daily): 33%

NNC(=O)c1ccncc1 [isoniazid]
Efficacy against Toxoplasma gondii in vitro ([14]; data not shown): no efficacy

CC(C)(C)c1cc(C2C(C#N)=C(N)OC3=C2C(=O)CCC3)cc(C(C)(C)C)c1O (stereo not drawn) [KG7]
Decrease of T. gondii growth after host cell pre-treatment [1]: no effect | Ames Assay (TA100) [2]: Negative | Effect on S. typhimurium growth in Ames assay ([2]; TA100 strain): appeared to inhibit S. typhimurium growth | Sol6.5 kinetic solubility [3]: 3.1 to 6.3 µg/mL | IC50 [4]: > 36 µM | IC50 [5]: > 36 µM | cPPB (% bound) [6]: 93 % bound | gLogD (pH 7.4) [7]: 3.9 | IC50 [8, 17]: > 100 µM | Predicted EH (hepatic extraction ratio) [9]: >0.94 | CLint, in vitro [9]: >886 μL/min/mg protein | T1/2 [9]: <2 min | IC50 [10]: 3 µM | Predicted EH (hepatic extraction ratio) [11]: 0.97 | CLint, in vitro [11]: 746 μL/min/mg protein | T1/2 [11]: 2 min | IC50 [12]: 3 µM | Cell lines whose growth was inhibited [13]: 2/5

Source: PMC5809185 (Parasitology international, 2018)
